{
  "source": "paper PMC10278071",
  "about": "(ACS Chemical Biology, 2023)",
  "key": {"C4–2 cells [1]": {"tested_on": "C4–2 cells", "experiment": "C4–2 cell growth with harmine and bicalutamide", "assay_type": "cell-based, human", "conditions": "bicalutamide 10 μM, harmine 7 μM, alone or combined, after 6–8 days"}, "murine DNMT3a": {"tested_on": "murine DNMT3a", "conditions": "read-out: IC50 murine DNMT3a; library screening; cited from earlier work"}, "DYRK1A": {"tested_on": "DYRK1A", "conditions": "read-out: IC50 DYRK1A; cited from earlier work"}, "C4–2 cells [2]": {"tested_on": "C4–2 cells", "experiment": "Annexin V and PI staining flow cytometry apoptosis assay", "assay_type": "cell-based, human", "conditions": "24 h", "method_in_brief": "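C4–2 cells starved 24 h, then exposed 24 h in serum-free medium to test compound at 0, 50 or 100 μM. Cells washed twice in ice-cold PBS and resuspended at 2 × 10^6 cells/mL in binding buffer (10 mM HEPES pH 7.4, 150 mM NaCl, 2.5 mM CaCl2). Stained with APC-annexin V plus PI, then analysed by flow cytometry with compensation for spectral overlap.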"}, "DNMT3B-3L": {"target": "DNMT3B-3L (Homo sapiens, UniProt Q9UBC3)", "experiment": "Isothermal titration calorimetry", "assay_type": "binding", "method_in_brief": "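Purified DNMT3B-3L complex at 0.02 mM in 20 mM Tris-HCl pH 8.0, 100 mM NaCl, 0.2 mM TCEP. Titrated with 7 μL injections of 0.52 mM test compound. Ligand-into-buffer heat subtracted. Independent binding model fitted to give n, Kd, ΔH and ΔS. Triplicate.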"}, "C4–2 cells [3]": {"tested_on": "C4–2 cells", "experiment": "Western blot of caspase-3 and Bcl-2 after harmine treatment", "assay_type": "cell-based, human", "conditions": "50 and 100 μM harmine, 24 h, serum-free"}, "DU145 cells": {"tested_on": "DU145 cells", "experiment": "Quantitative real-time PCR of hypermethylated genes", "assay_type": "cell-based, human", "conditions": "DU145, 10 μM, 16 h, normalized to 18S rRNA", "method_in_brief": "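DU145 cells (RPMI 1640, 10% FBS) treated with test compound at 0 or 10 μM for 16 h. Total RNA extracted with TRIzol and DNase-treated; 5 μg reverse-transcribed. SYBR Green qPCR with two-step cycling. Expression normalized to 18S rRNA, reported as fold change versus untreated cells. Student's t-test between groups.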"}, "DNMT3B-3L complex [4]": {"target": "T1, DNMT3B-3L complex (Homo sapiens, UniProt Q9UBC3)", "experiment": "Intrinsic tryptophan fluorescence spectroscopy titration", "assay_type": "binding", "method_in_brief": "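His-tagged DNMT3B (571–853) and DNMT3L (179–379), co-lysed from E. coli Rosetta2(DE3)pLysS and tag-cleaved, 1 μM complex. Titrated with test compound 0–80 μM at 25 °C. Excitation 280 nm, emission 300–450 nm, slit 5 nm. Buffer titrations subtracted as background. Intensity change fitted by nonlinear one-site specific binding. Three independent experiments.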"}, "DNMT3B-3L complex [5]": {"target": "T1, DNMT3B-3L complex", "experiment": "Inhibition kinetics assay", "assay_type": "biochemical", "conditions": "for mode of inhibition versus SAM (Lineweaver–Burk): constant Vmax, increased Km upon inhibitor binding"}, "Cdk2/cyclin A": {"tested_on": "Cdk2/cyclin A", "conditions": "read-out: IC50 Cdk2/cyclin A; cited from earlier work"}, "Cdk5/p25": {"tested_on": "Cdk5/p25", "conditions": "read-out: IC50 Cdk5/p25; cited from earlier work"}, "[6]": {"target": "acetylcholine esterase (AChE)", "conditions": "read-out: IC50 AChE; cited from earlier work"}, "Cdk1/cyclin B": {"tested_on": "Cdk1/cyclin B", "conditions": "read-out: IC50 Cdk1/cyclin B; cited from earlier work"}, "DNMT1": {"tested_on": "DNMT1", "conditions": "cited from earlier work"}, "DNMT3B": {"tested_on": "DNMT3B", "conditions": "read-out: IC50 DNMT3B; cited from earlier work"}, "DNMT3A [7]": {"tested_on": "DNMT3A", "conditions": "read-out: IC50 DNMT3A; cited from earlier work"}, "DNMT3A [8]": {"tested_on": "DNMT3A", "conditions": "read-out: IC50 DNMT3A; cited from earlier work", "remark": "listed apart in the source"}, "human DNMT1": {"tested_on": "human DNMT1", "conditions": "read-out: IC50 human DNMT1; cited from earlier work"}},
  "note": "Like-named read-outs stand apart in the source and are kept apart here.",
  "data": [
    {"smiles": "CC(O)(CS(=O)(=O)c1ccc(F)cc1)C(=O)Nc1ccc(C#N)c(C(F)(F)F)c1", "note": "(stereo not drawn) [bicalutamide]", "values": [
      {"measurement": "reduction of number of viable cells / cell proliferation", "setting": "C4–2 cells [1]", "result": 17, "unit": "%"}
    ]},
    {"smiles": "COc1ccc2c(c1)[nH]c1c(C)nccc12", "note": "[harmine]", "values": [
      {"measurement": "IC50", "setting": "murine DNMT3a", "result": 2.3, "unit": "µM"},
      {"measurement": "IC50", "setting": "DYRK1A", "result": "[…]"},
      {"measurement": "cell apoptosis (Annexin V and PI staining)", "setting": "C4–2 cells [2]; 0, 50, 100 μM harmine", "result": "induced cell apoptosis"},
      {"measurement": "concentration inducing C4–2 cell death", "setting": "C4–2 cells [2]; from western blot and flow cytometry", "result": "[…]"},
      {"measurement": "Kd", "setting": "DNMT3B-3L", "result": "3.35 ± 0.3", "unit": "µM"},
      {"measurement": "ΔG, ITC", "setting": "DNMT3B-3L; 25 °C, mean ± SD, n=3", "result": "[…]"},
      {"measurement": "reduction of number of viable cells / cell proliferation", "setting": "C4–2 cells [1]", "result": 40, "unit": "%"},
      {"measurement": "Bcl-2 protein levels", "setting": "C4–2 cells [3]", "result": "decreased Bcl-2 protein levels"},
      {"measurement": "levels of cleaved caspase-3", "setting": "C4–2 cells [3]", "result": "increased the levels of cleaved caspase-3"},
      {"measurement": "mRNA levels of DNMT3A and DNMT3B genes", "setting": "DU145 cells", "result": "did not result in significant changes"},
      {"measurement": "Kd", "setting": "DNMT3B-3L complex [4]", "result": "3.48 ± 1.95", "unit": "µM"},
      {"measurement": "mode of inhibition versus SAM (Lineweaver–Burk)", "setting": "DNMT3B-3L complex [5]", "result": "competitive inhibitors"},
      {"measurement": "IC50", "setting": "Cdk2/cyclin A", "result": 33, "unit": "µM"},
      {"measurement": "IC50", "setting": "Cdk5/p25", "result": 20, "unit": "µM"},
      {"measurement": "IC50", "setting": "[6]", "result": 9.05, "unit": "µM"},
      {"measurement": "IC50", "setting": "Cdk1/cyclin B", "result": 17, "unit": "µM"}
    ]},
    {"smiles": "Oc1ccc(/C=C/c2cc(O)cc(O)c2)cc1", "note": "[resveratrol]", "values": [
      {"measurement": "inhibitory activity on DNMT1", "setting": "DNMT1", "result": "no inhibitory activity"},
      {"measurement": "IC50", "setting": "DNMT3B", "result": 65, "unit": "µM"},
      {"measurement": "IC50", "setting": "DNMT3A [7]", "result": 105, "unit": "µM"},
      {"measurement": "Ki", "setting": "DNMT3B-3L complex [5]", "result": "23.6 ± 4.17", "unit": "µM"},
      {"measurement": "mode of inhibition versus SAM (Lineweaver–Burk)", "setting": "DNMT3B-3L complex [5]", "result": "competitive inhibitors"}
    ]},
    {"smiles": "Nc1ncnc2c1ncn2[C@@H]1O[C@H](C[C@@H](N)CC[C@H](N)C(=O)O)[C@@H](O)[C@H]1O", "note": "[sinefungin]", "values": [
      {"measurement": "IC50", "setting": "DNMT3A [8]", "result": 1.8, "unit": "µM"},
      {"measurement": "IC50", "setting": "human DNMT1", "result": "[…]"}
    ]}
  ]
}
